{
  "source": "ChEMBL document CHEMBL1124436",
  "about": "“Benzofurans as mechanism-based inhibitors of dopamine beta-hydroxylase” (J Med Chem, 1989)",
  "key": {"[1]": {"molecular_target": "T1, Dopamine beta-hydroxylase (Bos taurus, UniProt P15101)", "T1 sequence (P15101 whole entry)": "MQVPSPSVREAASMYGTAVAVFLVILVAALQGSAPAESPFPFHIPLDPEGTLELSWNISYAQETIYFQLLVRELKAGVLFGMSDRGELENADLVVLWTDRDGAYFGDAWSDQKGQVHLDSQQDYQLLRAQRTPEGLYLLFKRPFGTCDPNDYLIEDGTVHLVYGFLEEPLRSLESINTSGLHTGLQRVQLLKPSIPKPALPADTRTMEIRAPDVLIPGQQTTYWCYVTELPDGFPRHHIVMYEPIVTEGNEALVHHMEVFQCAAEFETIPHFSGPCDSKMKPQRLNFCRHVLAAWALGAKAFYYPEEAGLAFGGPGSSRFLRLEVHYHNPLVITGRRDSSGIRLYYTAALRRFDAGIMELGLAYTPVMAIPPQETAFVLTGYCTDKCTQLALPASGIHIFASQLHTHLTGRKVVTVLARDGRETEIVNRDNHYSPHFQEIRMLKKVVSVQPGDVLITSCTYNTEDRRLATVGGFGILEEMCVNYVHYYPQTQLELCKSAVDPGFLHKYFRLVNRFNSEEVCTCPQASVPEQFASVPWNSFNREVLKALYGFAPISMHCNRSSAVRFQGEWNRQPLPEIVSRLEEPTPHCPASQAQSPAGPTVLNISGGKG", "experiment": "Compound was evaluated for the ability to bind to dopamine beta-hydroxylase of bovine", "outline": "(§1)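 Purified bovine DβH (20-40 μg) was preincubated at 25 °C with varied inhibitor in 100 mM Mes/100 mM NaOAc, pH 5.0, with 0-3% DMF, 0.5 mg/mL catalase and 12 mM ascorbate. Timed aliquots went into assay mix at 37 °C, pH 5.5, with 30 mM tyramine and 12 mM ascorbate, and O2 uptake was read. Apparent kinact came from ln(activity) versus time; 1/kinact versus 1/[I] replots gave kinact and Ki.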"}, "[2]": {"molecular_target": "T2, Dopamine beta-hydroxylase (Bos taurus) (UniProt P15101)", "T2 sequence (whole entry)": "T1 sequence (P15101 whole entry)", "experiment": "Inactivation constant of compound was determined by using bovine dopamine beta-hydroxylase", "outline": "as §1"}, "[3]": {"experiment": "Ratio of inactivation constant (Kinact) and inhibitory constant (Ki)", "outline": "as §1"}, "[4]": {"experiment": "(§2) Partition ratio was determined by quantitating amount of compound consumed after complete inactivation of a known amount of dopamine beta-hydroxylase.", "outline": "(§3)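 Bovine DβH (15-20 μg) was fully inactivated at 25 °C with inhibitor in 125 mM Mes/125 mM NaOAc, pH 5.5, with 0.5 mg/mL catalase and 12 mM ascorbate. Inhibitor consumed was quantified by C18 HPLC (water-acetonitrile) with UV detection at each inhibitor's maximum. Controls without enzyme were run. Partition ratio is turnover/inactivation.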"}, "[5]": {"molecular_target": "T2, Dopamine beta-hydroxylase (Bos taurus)", "experiment": "as §2", "outline": "as §3"}},
  "data": [
    {"compound": "NCC=C1SCCS1", "values": [
      {"measurement": "Ki", "setting": "[1]", "result": 5, "unit": "µM"},
      {"measurement": "K inact", "setting": "[2]", "result": 0.15, "unit": "min⁻¹"},
      {"measurement": "Ratio", "setting": "[3]", "result": 30000}
    ]},
    {"compound": "Oc1cccc2ccoc12", "values": [
      {"measurement": "Ki", "setting": "[1]", "result": 3200, "unit": "µM"},
      {"measurement": "K inact", "setting": "[2]", "result": 0.25, "unit": "min⁻¹"},
      {"measurement": "Partition ratio", "setting": "[4]", "result": 35}
    ]},
    {"compound": "C=C(CN)c1ccc(O)cc1", "values": [
      {"measurement": "Ratio", "setting": "[3]", "result": 1560}
    ]},
    {"compound": "C/C=C/c1ccc(O)cc1", "values": [
      {"measurement": "Ki", "setting": "[1]", "result": "> 20000", "unit": "µM"},
      {"measurement": "Partition ratio", "setting": "[5]", "result": 680}
    ]},
    {"compound": "Oc1ccc2occc2c1", "values": [
      {"measurement": "Ki", "setting": "[1]", "result": 1900, "unit": "µM"},
      {"measurement": "K inact", "setting": "[2]", "result": 0.23, "unit": "min⁻¹"},
      {"measurement": "Partition ratio", "setting": "[4]", "result": 8}
    ]},
    {"compound": "C#CC(CN)c1ccc(O)cc1", "note": "(stereo not given)", "values": [
      {"measurement": "Ratio", "setting": "[3]", "result": 3230}
    ]},
    {"compound": "Oc1ccc2ccoc2c1", "values": [
      {"measurement": "Ki", "setting": "[1]", "result": 40, "unit": "µM"},
      {"measurement": "K inact", "setting": "[2]", "result": 0.23, "unit": "min⁻¹"},
      {"measurement": "Partition ratio", "setting": "[4]", "result": 27},
      {"measurement": "Ratio", "setting": "[3]", "result": 5750}
    ]},
    {"compound": "C=Cc1ccc(O)cc1", "note": "[4-VINYLPHENOL]", "values": [
      {"measurement": "Ki", "setting": "[1]", "result": 700, "unit": "µM"},
      {"measurement": "K inact", "setting": "[2]", "result": 0.025, "unit": "min⁻¹"},
      {"measurement": "Partition ratio", "setting": "[4]", "result": 730}
    ]}
  ]
}
